The test system of assay [1] is Aspergillus niger. The assay is described as follows: Antifungal activity against 10^8 CFU/mL Aspergillus niger MTCC 282 by broth microdilution method. The format is functional. An outline of the steps: (§1)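 Fungal MTCC cultures came from IMTECH Chandigarh. Mueller-Hinton broth served as growth and dilution medium, with DMSO as diluent. Inoculum was set to 10⁸ CFU/mL by turbidity. Serial dilutions from a 2000 stock gave a primary screen at 500, 250 and 125, followed by a secondary dilution series for actives. MIC was the lowest concentration inhibiting growth.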
(Broth dilution looks for growth in wells or tubes with falling amounts of substance.)

In assay [2] the test system is Mycobacterium tuberculosis. As to the kind of experiment: Antituberculosis activity against 5 x 10^4 bacilli per tube Mycobacterium tuberculosis H37Rv assessed as growth inhibition at 50 ug/mL incubated for 24 hrs measured after 28 days. The format is functional. To be noted: read-out: GI. An outline of the steps:
(§2)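 Conventional Lowenstein-Jensen method. Compound dilutions were made from a DMSO stock and added to liquid L-J medium, which was sterilized by inspissation. Tubes were incubated 24 h at 37 °C, then streaked with H37Rv (5 × 10⁴ bacilli per tube) harvested into 0.85% saline. Growth was checked at 12, 22 and 28 days at 37 °C against medium-only controls. MIC was the concentration giving no colonies or <20 colonies.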

In assay [3] the test system is Streptococcus pyogenes. The assay is described as follows: Antibacterial activity against 10^8 CFU/mL Streptococcus pyogenes MTCC 442 by broth microdilution method. The format is functional. An outline of the steps: (§3)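 MTCC bacterial strains from IMTECH Chandigarh were grown in Mueller-Hinton broth, which was also used to dilute the compounds. Inoculum was turbidity-adjusted to 10⁸ CFU/mL, and DMSO served as diluent. Compounds from a 2000 stock were screened first at 500, 250 and 125; actives were retested in a second dilution series. Tubes were incubated overnight at 37 °C, and MIC was the lowest concentration with no visible growth. Clear tubes were subcultured overnight at 37 °C to tell bacteriostatic from bactericidal.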

For assay [4], the system named is Pseudomonas aeruginosa. The assay is described as follows: Antibacterial activity against 10^8 CFU/mL Pseudomonas aeruginosa MTCC 1688 by broth microdilution method. It is filed as functional. An outline of the steps: as §3
The subject of assay [5] is Salmonella typhi. As to the kind of experiment: Antibacterial activity against 10^8 CFU/mL Salmonella typhi MTCC 98 by broth microdilution method. As to conditions: Salmonella enterica. It is filed as functional, Salmonella enterica subsp. enterica serovar Typhi. An outline of the steps: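 Broth microdilution in Mueller-Hinton broth with MTCC strains, inoculum adjusted by turbidity to 10⁸ CFU/mL. Compounds were diluted from DMSO. Primary screen used 500, 250 and 125 concentrations, and actives were serially diluted further. Tubes were incubated overnight at 37 °C. MIC was the lowest concentration with no visible growth. Clear tubes were subcultured overnight at 37 °C to judge bacteriostatic versus bactericidal.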

Assay [6] concerns Staphylococcus aureus. The assay is described as follows: Antibacterial activity against 10^8 CFU/mL Staphylococcus aureus MTCC 96 by broth microdilution method. It is filed as functional. An outline of the steps: as §3
Assay [7] concerns Mycobacterium tuberculosis. The assay is described as follows: Antituberculosis activity against 5 x 10^4 inoculum per tube Mycobacterium tuberculosis H37Rv after 24 hrs by Lowenstein-Jensen method. The format is functional. An outline of the steps:
as §2

The test system of assay [8] is Escherichia coli. The assay is described as follows: Antibacterial activity against 10^8 CFU/mL Escherichia coli MTCC 443 by broth microdilution method. It is filed as functional. An outline of the steps: as §3
For assay [9], the system named is Aspergillus clavatus. As to the kind of experiment: Antifungal activity against 10^8 CFU/mL Aspergillus clavatus MTCC 1323 by broth microdilution method. It is filed as functional. An outline of the steps:
as §1

Assay [10] concerns Candida albicans. As to the kind of experiment: Antifungal activity against 10^8 CFU/mL Candida albicans MTCC 227 by broth microdilution method. The format is functional. An outline of the steps:
as §1

Assay [11] concerns Bacillus subtilis. As to the kind of experiment: Antibacterial activity against 10^8 CFU/mL Bacillus subtilis MTCC 441 by broth microdilution method. The format is functional. An outline of the steps: as §3
In assay [12] the test system is Klebsiella pneumoniae. As to the kind of experiment: Antibacterial activity against 10^8 CFU/mL Klebsiella pneumoniae MTCC 109 by broth microdilution method. It is filed as functional. An outline of the steps:
as §3

Assay [13] has as its system Mycobacterium tuberculosis. The assay is described as follows: Antituberculosis activity against 5 x 10^4 bacilli per tube Mycobacterium tuberculosis H37Rv assessed as growth inhibition at 0.20 ug/mL incubated for 24 hrs measured after 28 days. It is filed as functional. As to conditions: read-out: GI. An outline of the steps: as §2
Assay [14] concerns Mycobacterium tuberculosis. As to the kind of experiment: Antituberculosis activity against 5 x 10^4 bacilli per tube Mycobacterium tuberculosis H37Rv assessed as growth inhibition at 40 ug/mL incubated for 24 hrs measured after 28 days. To be noted: read-out: GI. It is filed as functional. An outline of the steps: as §2
The test system of assay [15] is Mycobacterium tuberculosis. As to the kind of experiment: Antituberculosis activity against 5 x 10^4 bacilli per tube Mycobacterium tuberculosis H37Rv assessed as growth inhibition at 100 ug/mL incubated for 24 hrs measured after 28 days. It is filed as functional. To be noted: read-out: GI. An outline of the steps:
as §2

The record followed here is ChEMBL document CHEMBL1833842, “1,3-Dihydro-2H-indol-2-ones derivatives: design, synthesis, in vitro antibacterial, antifungal and antitubercular study” (2011).

SMILES strings stand for the structures. In brackets after ≈: the same amount, converted by molar mass.

As a reminder, the MIC is the least concentration at which growth counts as inhibited. A low value points to inhibition by little substance. A word on the MIC99: it is an inhibitory concentration at the 99% level, which refers to growth in some studies and to a panel of isolates in others. Read a low MIC99 as higher susceptibility.

Regarding `CC1=C(c2nnc(/N=C3\C(=O)Nc4ccc(F)cc43)s2)C(c2ccccc2)NC(=O)N1` (stereo not drawn), the minimum inhibitory concentration (MIC) was 100 µg/mL (≈ 230 µM) in assay [1], 50 µg/mL (≈ 115 µM) in [7], 200 µg/mL (≈ 460 µM) in assay [9] and 100 µg/mL (≈ 230 µM) in assay [10]. For the same compound, the inhibition of growth at 50 µg/mL in assay [2] is 99%. Also, the MIC99 is 100 µg/mL (≈ 230 µM) in assay [3]; 62.5 µg/mL (≈ 144 µM) in [4]; 100 µg/mL (≈ 230 µM) in assay [5]; 62.5 µg/mL (≈ 144 µM) in [6]; 100 µg/mL (≈ 230 µM) in assay [8]; 100 µg/mL (≈ 230 µM) in assay [11]. This compound also yielded an MIC99 in assay [12] of 100 µg/mL (≈ 230 µM).
For the compound `NNC(=O)c1ccncc1` [ISONIAZID], in [13], the inhibition of growth at 0.2 µg/mL worked out at 99%. Also, the MIC in assay [7] is 0.2 µg/mL (≈ 1.46 µM).
In the case of `CO[C@H]1/C=C/O[C@@]2(C)Oc3c(C)c(O)c4c(O)c(c(/C=N/N5CCN(C)CC5)c(O)c4c3C2=O)NC(=O)/C(C)=C\C=C\[C@H](C)[C@H](O)[C@@H](C)[C@@H](O)[C@@H](C)[C@H](OC(C)=O)[C@@H]1C` [RIFAMPIN], in assay [7], the MIC amounted to 40 µg/mL (≈ 48.6 µM). In addition, the inhibition of growth at 40 µg/mL in assay [14] was 98%.
As to `CC1=C(c2nnc(/N=C3\C(=O)Nc4ccc(Cl)cc43)s2)C(c2ccccc2)NC(=O)N1` (stereo not drawn), the minimal inhibitory concentration (MIC) in [1] was 500 µg/mL (≈ 1110 µM); in assay [7], 100 µg/mL (≈ 222 µM); in assay [9] it was 500 µg/mL (≈ 1110 µM); in assay [10], above 1000 µg/mL. The MIC99 worked out at 200 µg/mL (≈ 444 µM) in assay [3]; 200 µg/mL (≈ 444 µM) in assay [4]; 200 µg/mL (≈ 444 µM) in assay [5]; 200 µg/mL (≈ 444 µM) in [6]; 100 µg/mL (≈ 222 µM) in assay [8]; 200 µg/mL (≈ 444 µM) in assay [11]. Further, the MIC99 in assay [12] amounted to 200 µg/mL (≈ 444 µM). In addition, the inhibition of growth at 100 µg/mL in [15] came out at 98%.
